Assay results taken from ChEMBL document CHEMBL2150863, “Synthesis pharmacological evaluation and docking studies of pyrimidine derivatives” (Eur J Med Chem, 2012).
Values after ≈ are worked out from the molar mass of the structure shown.

Experiments:
Staphylococcus aureus = assay: Antibacterial activity against Staphylococcus aureus MTCC 3160 after 24 hrs by tube dilution method; type: functional; settings: MTCC 3160, 24 h
In short: (§1)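 Tube dilution in Mueller-Hinton broth at pH 7.4. Two-fold serial dilutions from 1000 to 0.97 in 10% DMSO, with a DMSO-only inoculated control. Inoculum matched visually to a McFarland standard of about 1.5 × 10⁸ cells/mL. Incubation at 37 ± 1 °C for 24 h. MIC is the lowest concentration giving no growth; duplicate determinations, averaged.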

Mus musculus = assay: Analgesic activity in mouse assessed as inhibition of acetic-acid induced writhing at 10 mg/kg administered 15 mins prior to acetic acid-challenge measured for 15 mins relative to vehicle-treated control; type: functional
In short: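 Mice, at least six per group. Test compounds given at 10 mg/kg; acetic acid solution given 15 min later. Writhing is scored as abdominal contractions, trunk twists and hind-limb extensions. Percent inhibition of pain = (1 − Vt/Vc) × 100, where Vt and Vc are mean writhing counts in the treated and control groups.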

Rattus norvegicus [1] = assay: Antiinflammatory activity in rat assessed as inhibition of carrageenan-induced paw edema at 10 mg/kg, po administered 30 mins prior to carrageenan-challenge after 2 hrs relative to vehicle-treated control; type: functional
In short: (§2)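 Rats of 150–200 g, six per group. Oral dosing at 10 mg/kg as a suspension; controls receive 1% carboxymethylcellulose. After 30 min, 0.1 mL of 1% w/v carrageenan is injected into the left hind paw. Paw volume is measured by mercury displacement. Inhibition = (1 − Vt/Vc) × 100 from edema volumes; mean ± SEM.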

Aspergillus niger = assay: Antifungal activity against Aspergillus niger MTCC 282 after 48 hrs by tube dilution method; type: functional; settings: MTCC 282, 48 h
In short: (§3)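 Tube dilution in Sabouraud dextrose broth at pH 7.4. Two-fold serial dilutions from 1000 to 0.97 in 10% DMSO, with a solvent control. Inoculum matched visually to a McFarland standard of about 1.5 × 10⁸ cells/mL. Incubation at 25 ± 1 °C for 48 h. MIC is the tube showing no fungal growth; duplicate determinations, averaged.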

Rattus norvegicus [2] = assay: Antiinflammatory activity in rat assessed as inhibition of carrageenan-induced paw edema at 10 mg/kg, po administered 30 mins prior to carrageenan-challenge after 1 hr relative to vehicle-treated control; type: functional; in short: as §2
Rattus norvegicus [3] = assay: Antiinflammatory activity in rat assessed as inhibition of carrageenan-induced paw edema at 10 mg/kg, po administered 30 mins prior to carrageenan-challenge after 4 hrs relative to vehicle-treated control; type: functional; in short: as §2
Rattus norvegicus [4] = assay: Antiinflammatory activity in rat assessed as inhibition of carrageenan-induced paw edema at 10 mg/kg, po administered 30 mins prior to carrageenan-challenge after 3 hrs relative to vehicle-treated control; type: functional; in short: as §2
Candida albicans = assay: Antifungal activity against Candida albicans MTCC 183 after 48 hrs by tube dilution method; type: functional; settings: MTCC 183, 48 h; in short: as §3
Escherichia coli = assay: Antibacterial activity against Escherichia coli MTCC 4351 after 24 hrs by tube dilution method; type: functional; settings: MTCC 4351, 24 h; in short: as §1
Bacillus subtilis = assay: Antibacterial activity against Bacillus subtilis MTCC 441 after 24 hrs by tube dilution method; type: functional; settings: MTCC 441, 24 h; in short: as §1
Pseudomonas aeruginosa = assay: Antibacterial activity against Pseudomonas aeruginosa MTCC 424 after 24 hrs by tube dilution method; type: functional; settings: MTCC 424, 24 h; in short: as §1
Rattus norvegicus [5] = assay: Ulcerogenic activity in Wistar albino rat assessed as ulcer index at 10 mg/kg, ip administered QD for 3 days; type: toxicity, organism-based; set-up: dose 10 mg/kg, route intraperitoneal; settings: in vivo, 72 h
In short: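 Wistar rats of either sex, 150–200 g, six per group. Given 10 mg/kg ip once daily for 3 days; controls receive 10% v/v Tween 80. Fasted 36 h, then pylorus ligated on day 4. Killed 4 h after ligation; stomach opened along the greater curvature and ulcer index scored; mean ± SEM.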

Row | Structure (SMILES) | MIC (Staphylococcus aureus) [µg/mL] | inhibition in vivo at 10 mg/kg (Mus musculus) [%] | inhibition in vivo at 10 mg/kg (Rattus norvegicus [1]) [%] | MIC (Aspergillus niger) [µg/mL] | inhibition in vivo at 10 mg/kg (Rattus norvegicus [2]) [%] | inhibition in vivo at 10 mg/kg (Rattus norvegicus [3]) [%] | inhibition in vivo at 10 mg/kg (Rattus norvegicus [4]) [%] | MIC (Candida albicans) [µg/mL] | MIC (Escherichia coli) [µg/mL] | MIC (Bacillus subtilis) [µg/mL] | MIC (Pseudomonas aeruginosa) [µg/mL] | UI (Rattus norvegicus [5])
1 | O=C1N=C(C2C(=O)c3ccccc3C2=O)CC(/C=C/c2ccccc2)N1 (stereo not given) | 62.5 (≈ 181 µM) | 16 | 32 | 250 (≈ 726 µM) | 17 | 16 | 18 | 250 (≈ 726 µM) | 125 (≈ 363 µM) | 125 (≈ 363 µM) | 250 (≈ 726 µM) | 
2 | O=C1N=C(C2C(=O)c3ccccc3C2=O)CC(c2ccco2)N1 (stereo not given) | 62.5 (≈ 203 µM) | 25 | 25 | 62.5 (≈ 203 µM) | 18 | 7 | 20 | 62.5 (≈ 203 µM) | 31.2 (≈ 101 µM) | 31.2 (≈ 101 µM) | 500 (≈ 1620 µM) | 
3 | COc1ccc2c(c1)c(CC(=O)O)c(C)n2C(=O)c1ccc(Cl)cc1 [INDOMETHACIN] |  | 55 | 48 |  | 23 | 34 | 39 |  |  |  |  | 1.7
4 | OC(Cn1cncn1)(Cn1cncn1)c1ccc(F)cc1F [FLUCONAZOLE] |  |  |  | 7.8 (≈ 25.5 µM) |  |  |  | 7.8 (≈ 25.5 µM) |  |  |  | 
5 | O=C1N=C(C2C(=O)c3ccccc3C2=O)CC(c2ccccc2O)N1 (stereo not given) | 125 (≈ 374 µM) | 37 | 22 | 500 (≈ 1500 µM) | 24 | 16 | 19 | 250 (≈ 748 µM) | 500 (≈ 1500 µM) | 250 (≈ 748 µM) | 125 (≈ 374 µM) | 
6 | CN(C)c1ccc(C2CC(C3C(=O)c4ccccc4C3=O)=NC(=O)N2)cc1 (stereo not given) | 125 (≈ 346 µM) | 52 | 29 | 500 (≈ 1380 µM) | 15 | 16 | 20 | 500 (≈ 1380 µM) | 125 (≈ 346 µM) | 125 (≈ 346 µM) | 62.5 (≈ 173 µM) | 
7 | COc1ccc(C2CC(C3C(=O)c4ccccc4C3=O)=NC(=O)N2)cc1 (stereo not given) | 500 (≈ 1440 µM) | 31 | 21 | 250 (≈ 718 µM) | 22 | 10 | 22 | 250 (≈ 718 µM) | 250 (≈ 718 µM) | 125 (≈ 359 µM) | 250 (≈ 718 µM) | 
8 | CC1(C)S[C@@H]2[C@H](NC(=O)[C@H](N)c3ccccc3)C(=O)N2[C@H]1C(=O)O [AMPICILLIN] | 3.9 (≈ 11.2 µM) |  |  |  |  |  |  |  | 3.9 (≈ 11.2 µM) | 3.9 (≈ 11.2 µM) | 3.9 (≈ 11.2 µM) | 
9 | O=C1N=C(C2C(=O)c3ccccc3C2=O)CC(c2ccc(Cl)cc2)N1 (stereo not given) | 125 (≈ 354 µM) | 44 | 19 | 125 (≈ 354 µM) | 15 | 34 | 31 | 125 (≈ 354 µM) | 125 (≈ 354 µM) | 31.2 (≈ 88.4 µM) | 62.5 (≈ 177 µM) | 1.28
10 | O=C1N=C(C2C(=O)c3ccccc3C2=O)CC(c2ccc([N+](=O)[O-])cc2)N1 (stereo not given) | 125 (≈ 344 µM) | 38 | 26 | 500 (≈ 1380 µM) | 16 | 18 | 19 | 500 (≈ 1380 µM) | 500 (≈ 1380 µM) | 250 (≈ 688 µM) | 250 (≈ 688 µM) | 
11 | O=C1N=C(C2C(=O)c3ccccc3C2=O)CC(c2cccc([N+](=O)[O-])c2)N1 (stereo not given) | 125 (≈ 344 µM) | 36 | 36 | 125 (≈ 344 µM) | 27 | 12 | 21 | 500 (≈ 1380 µM) | 250 (≈ 688 µM) | 250 (≈ 688 µM) | 250 (≈ 688 µM) | 
12 | O=C1N=C(C2C(=O)c3ccccc3C2=O)CC(c2ccccc2)N1 (stereo not given) | 125 (≈ 393 µM) | 31 | 33 | 500 (≈ 1570 µM) | 20 | 11 | 21 | 500 (≈ 1570 µM) | 62.5 (≈ 196 µM) | 250 (≈ 785 µM) | 125 (≈ 393 µM) | 
13 | O=C1N=C(C2C(=O)c3ccccc3C2=O)CC(c2c[nH]c3ccccc23)N1 (stereo not given) | 250 (≈ 700 µM) | 21 | 21 | 125 (≈ 350 µM) | 19 | 12 | 12 | 500 (≈ 1400 µM) | 250 (≈ 700 µM) | 250 (≈ 700 µM) | 125 (≈ 350 µM) | 
14 | COc1cc(C2CC(C3C(=O)c4ccccc4C3=O)=NC(=O)N2)ccc1O (stereo not given) | 125 (≈ 343 µM) | 28 | 33 | 125 (≈ 343 µM) | 20 | 11 | 26 | 250 (≈ 686 µM) | 500 (≈ 1370 µM) | 250 (≈ 686 µM) | 250 (≈ 686 µM) | 
15 | O=C1N=C(C2C(=O)c3ccccc3C2=O)CC(c2ccccc2[N+](=O)[O-])N1 (stereo not given) | 125 (≈ 344 µM) | 35 | 30 | 500 (≈ 1380 µM) | 11 | 32 | 26 | 500 (≈ 1380 µM) | 31.2 (≈ 85.9 µM) | 250 (≈ 688 µM) | 250 (≈ 688 µM) | 
